Measured values taken from ChEMBL document CHEMBL4725350, “2-Oxaadamant-1-yl Ureas as Soluble Epoxide Hydrolase Inhibitors: In Vivo Evaluation in a Murine Model of Acute Pancreatitis” (J Med Chem, 2020).
Activity calls are given as the source filed them. The rule behind the calls is not given here.

Columns and labels:
[1] = Acute toxicity in CD-1 mouse assessed as effect on behavior at 5 to 80 mg/kg, ip administered daily for 5 days; assay type: organism-based; details: in vivo, 120 h, dose 5-80 mg/kg, time 5 day
Summary of the method: (§1)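 Mice received the compound intraperitoneally once a day for five consecutive days at 5, 10, 20 and 80 mg/kg. Acute toxicity was judged from body weight during treatment, apparent behaviour problems and the presence of petechiae.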

[2] = test system: Mus musculus; experiment: Protection against cerulein-induced acute pancreatitis in C57BL/6J mouse assessed as reduction in MCP1 mRNA level at 30 mg/kg administered twice per day for 5 days followed by cerulein addition and measured 24 hrs post-last dose by Trisure-reagent based RT-PCR analysis; assay type: functional, organism-based; details: time 6.0 day
Summary of the method: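 Pre-induction (prevention) protocol in C57BL/6J mice. Inhibitor is given ip at 30 mg/kg before cerulein induction of acute pancreatitis. Pancreatic mRNA of TNF-α, IL-1β, MCP-1 and ATF3 is compared with control and cerulein-only mice. Mean ± SEM, n = 5 per group.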

[3] = test system: Mus musculus; experiment: Protection against cerulein-induced acute pancreatitis in C57BL/6J mouse assessed as reduction in ATF3 mRNA level at 30 mg/kg administered 24 hrs post-cerulein addition and measured after 24 hrs by Trisure-reagent based RT-PCR analysis; assay type: functional, organism-based
Summary of the method: (§2)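 Post-induction (treatment) protocol in C57BL/6J mice. Acute pancreatitis is induced by several cerulein administrations, followed by ip sEH inhibitor at 3 or 30 mg/kg. Pancreatic mRNA of TNF-α, IL-1β, MCP-1 and ATF3 is quantified against control and cerulein-only groups. Mean ± SEM, n = 5 per group.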

[4] = test system: Mus musculus; experiment: Protection against cerulein-induced acute pancreatitis in C57BL/6J mouse assessed as reduction in IL1-beta mRNA level at 3 mg/kg administered 24 hrs post-cerulein addition and measured after 24 hrs by Trisure-reagent based RT-PCR analysis; assay type: functional, organism-based; summary of the method: as §2
[5] = Cmax in CD-1 mouse at 1 mg/kg, ip measured up to 24 hrs by LC-MS analysis; assay type: ADME, organism-based; design: route intraperitoneal, dose 1 mg/kg, time <=24; details: in vivo
Summary of the method: (§3)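 Single dose, 1 mg/kg, given to mice intravenously or intraperitoneally. Parameters are taken from the plasma concentration–time profile: T1/2, Tmax, Cmax, C0 (iv only), AUClast, AUCINF_obs, Vz and Cl. Bioavailability is derived from ip versus iv exposure.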

[6] = Half life in CD-1 mouse at 1 mg/kg, iv measured up to 24 hrs by LC-MS analysis; assay type: ADME, organism-based; details: in vivo; summary of the method: as §3
[7] = test system: Mus musculus; experiment: Protection against cerulein-induced acute pancreatitis in C57BL/6J mouse assessed as reduction in inflammation at 30 mg/kg administered twice per day for 5 days followed by cerulein addition and measured 24 hrs post-last dose by H and E staining based histological analysis; assay type: functional, organism-based; details: time 6.0 day
Summary of the method: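 H&E-stained pancreas sections are scored for edema and inflammation. Groups are control, cerulein and cerulein plus inhibitor, in both the pre-induction and post-induction cerulein acute pancreatitis models in mice.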

[8] = Apparent volume of distribution in CD-1 mouse at 1 mg/kg, iv measured up to 24 hrs by LC-MS analysis; assay type: ADME, organism-based; details: in vivo; summary of the method: as §3
[9] = test system: Mus musculus; experiment: Protection against cerulein-induced acute pancreatitis in C57BL/6J mouse assessed as reduction in TNF-alpha mRNA level at 3 mg/kg administered 24 hrs post-cerulein addition and measured after 24 hrs by Trisure-reagent based RT-PCR analysis; assay type: functional, organism-based; summary of the method: as §2
[10] = test system: Mus musculus; experiment: Protection against cerulein-induced acute pancreatitis in C57BL/6J mouse assessed as reduction in MCP1 mRNA level at 3 mg/kg administered 24 hrs post-cerulein addition and measured after 24 hrs by Trisure-reagent based RT-PCR analysis; assay type: functional, organism-based; summary of the method: as §2
[11] = Acute toxicity in CD-1 mouse assessed as petechiae at 5 to 80 mg/kg, ip administered daily for 5 days; assay type: organism-based; details: in vivo, 120 h, dose 5-80 mg/kg, time 5 day; summary of the method: as §1
[12] = test system: Mus musculus; experiment: Protection against cerulein-induced acute pancreatitis in C57BL/6J mouse assessed as reduction in TNF-alpha mRNA level at 30 mg/kg administered 24 hrs post-cerulein addition and measured after 24 hrs by Trisure-reagent based RT-PCR analysis; assay type: functional, organism-based; summary of the method: as §2
[13] = Cmax in CD-1 mouse at 1 mg/kg, iv measured up to 24 hrs by LC-MS analysis; assay type: ADME, organism-based; design: route intravenous, dose 1 mg/kg, time <=24; details: in vivo; summary of the method: as §3
[14] = Acute toxicity in CD-1 mouse assessed as effect on body weight at 5 to 80 mg/kg, ip administered daily for 5 days and measured for 5 days; assay type: organism-based; details: in vivo, 240 h, dose 5-80 mg/kg, time 10 day; summary of the method: as §1
[15] = test system: Mus musculus; experiment: Protection against cerulein-induced acute pancreatitis in C57BL/6J mouse assessed as reduction in IL-1beta mRNA level at 30 mg/kg administered 24 hrs post-cerulein addition and measured after 24 hrs by Trisure-reagent based RT-PCR analysis; assay type: functional, organism-based; summary of the method: as §2
[16] = test system: Mus musculus; experiment: Protection against cerulein-induced acute pancreatitis in C57BL/6J mouse assessed as reduction in ATF3 mRNA level at 3 mg/kg administered 24 hrs post-cerulein addition and measured after 24 hrs by Trisure-reagent based RT-PCR analysis; assay type: functional, organism-based; summary of the method: as §2
[17] = AUClast in CD-1 mouse at 1 mg/kg, ip measured up to 24 hrs by LC-MS analysis; assay type: ADME, organism-based; design: route intraperitoneal, dose 1 mg/kg, time <=24; details: in vivo; summary of the method: as §3
[18] = Selectivity ratio of inhibition of recombinant human CYP3A4 to IC50 for inhibition of recombinant mouse soluble epoxide hydrolase using 7-BFC as substrate
[19] = Selectivity ratio of inhibition of recombinant human CYP1A2 to IC50 for inhibition of recombinant mouse soluble epoxide hydrolase
[20] = species: Homo sapiens; experiment: Selectivity ratio of inhibition of recombinant human CYP2C9 to IC50 for inhibition of recombinant human soluble epoxide hydrolase
[21] = Selectivity ratio of inhibition of recombinant human CYP2C9 to IC50 for inhibition of recombinant mouse soluble epoxide hydrolase

CC(C)S(=O)(=O)N1CCC(NC(=O)NC23CC4CC(CC(C4)O2)C3)CC1
Activity [1]: Non-Toxic | Activity [2]: Active | Activity [3]: Active | Activity [4]: inactive | Cmax [5]: 117.33 ng/mL | t1/2 [6]: 2.8 h | Activity [7]: Active | Vz [8]: 67.73 L/kg | Activity [9]: inactive | Activity [10]: inactive | Activity [11]: Non-Toxic | Activity [12]: Active | Cmax [13]: 108.33 ng/mL | Activity [14]: Non-Toxic | Activity [15]: Active | Activity [16]: inactive | AUClast [17]: 34.67 ng·h/mL

CC(=O)N1CCC(NC(=O)NC23CC4CC(CC(C4)O2)C3)CC1
Selectivity ratio [18]: > 100 | Selectivity ratio [19]: > 100 | Selectivity ratio [20]: > 100 | Selectivity ratio [21]: > 100
